Bioassay records as filed in PubChem BioAssay.
CHOP inhibitor – inhibitors of CHOP promoter induction, primary screen, cell-based, unfolded protein response, luciferase reporter | CHO-K1 CHOP-promoter luciferase, tunicamycin-induced, 15-18 h | inhibition, % at 10 µM | 3.8% of 220,000 active;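 active = compounds that reduced the stress-induced luciferase reporter signal by more than about 70% of percent inhibition, limit read from the data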
T cruzi repl – inhibitors of intracellular T. cruzi growth, primary screen, luminescence, NIH3T3 host cells; T. cruzi beta-gal in NIH3T3, 90 h; inhibition, % (concentration not given with the values); 1.4% of 300,000 active; AID 1885, 2009;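 active = mean inhibition across valid replicates above about 55%, limit read from the data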;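 also: signal also drops with host cell toxicity which is not excluded here; higher percent means less beta-gal luminescence so fewer parasites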
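Material: NIH/3T3 host cells with β-galactosidase reporter T. cruzi; Input: 5,000 host fibroblasts per well; Medium: DMEM, 2% fetal bovine serum; Compound: 50 nL DMSO compound solution per well; Schedule: 3 h host attachment, then at least 90 h co-culture; Detection: luminescent β-galactosidase signal after 60 min lysis.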
UPR CHOP act – activators of apoptotic CHOP UPR arm, primary screen, cell-based, CHO-CHOP luciferase reporter, luminescence, uHTS | UPR activation; percent of tunicamycin response over DMSO baseline | activation, % at 10 µM | 0.34% of 330,000 active;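 active = at 10 µM dose, activation of 40% or more, normalized to positive control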
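Material: CHO-CHOP cells, stable luciferase reporter of PERK-eIF2a-CHOP signalling; quantity: 500 reporter cells seeded per well; buffer or medium: F12 medium containing 10% fetal bovine serum; compound: one dose, 10 µM in 0.5% DMSO; incubation: 6 h compound treatment, 37 °C; measured by: Steady-Glo luciferase luminescence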
Dynein transport – inhibitors of GR-EGFP nuclear translocation, primary screen, dynein cargo transport inhibitor project, imaging, high-content, 3617.4 mouse cells; test concentration mostly 20 µM; stimulated with dexamethasone, 1 µM; active compounds read low; z-score, hits read low; 0.47% of 220,000 active;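 active = plate z-score of nuclear minus cytoplasmic receptor signal below a set negative limit, without overly bright fluorescence or cell loss, cut at about -3.5 in these data, passing the limit was not always enough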;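 also: z-score of nuclear minus cytoplasmic ring GR-EGFP intensity difference per well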
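Medium: Induction medium lacking tetracycline, stripped serum | Probe or stimulus: 1.0 µM final dexamethasone stimulus | Schedule: 48 h induction, then 1 h compound, then 30 min agonist, 37 °C | Signal: Automated 10x imaging of fixed Hoechst-stained cells | Evaluation: Per-cell GR-EGFP intensity, nucleus versus surrounding cytoplasmic ring, well-averaged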
UPR XBP1 act – activators of adaptive XBP1 UPR arm, primary screen, cell-based, CHO-XBP1 luciferase reporter, luminescence, uHTS; activation, % at 20 µM; IRE1-XBP1 UPR activation; percent of tunicamycin response, DMSO as zero; 0.33% of 330,000 active;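 active = versus positive control, 20 µM dose yields 30% or more activation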
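Material – CHO cell line with stable XBP1 luciferase reporter · Buffer or medium – F12 plus 10% FBS · Compound – single point, 20 µM final compound, 1% DMSO · Schedule – 16-18 h cell attachment at 37 °C, then 6 h compound exposure · Signal – Steady-Glo luminescence read · Benchmarks – high control tunicamycin 10 µg/mL final, low control DMSO vehicle only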
Lmaj promast – Leishmania major promastigote growth inhibition, primary screen | Leishmania major promastigotes, resazurin fluorescence viability | inhibition, % at 10 µM | 9% of 200,000 active; in the data active = inhibition above about 50%;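 also: promastigotes grown with compound for 44 hours at 28 °C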
Numbers stand for hits; - = inactive; . = no result shown. This excerpt belongs to a sample that is enriched for hits.

SMILES	CHOP inhibitor	T cruzi repl	UPR CHOP act	Dynein transport	UPR XBP1 act	Lmaj promast
COc1ccc2nc(NC(=O)C3CCN(S(=O)(=O)c4cccs4)CC3)sc2c1	-	-	-	-	-	-
CC(C)(C)OC(=O)N1CCC(CNC(=O)c2ccc(F)cc2)CC1	-	-	-	-	-	.
Cc1ccn2cc(-c3ccc(NS(=O)(=O)c4ccccc4)cc3)nc2c1	-	-	-	-	-	92
CC(=O)Nc1ccc(S(=O)(=O)Nc2cc(C)cn(Cc3ccccc3)c2=O)cc1	.	-	-	.	-	.
CNc1c([N+](=O)[O-])cnn1-c1cccc(Cl)n1	-	-	-	-	-	-
COc1ccc(NC(=S)N(CCc2c(C)[nH]c3ccc(C)cc23)Cc2cccnc2)cc1	-	-	-	-	-	100
O=C(NN=C(c1ccccc1)c1ccccn1)c1ccccc1	.	.	-	.	-	.
C#CCn1c(S(=O)(=O)Cc2ccccc2Cl)nc(-c2ccccc2)c1-c1ccccc1	80.4	-	-	-	-	-
Cc1ccc(S(=O)(=O)NC(=O)c2ccccc2C)cc1	.	-	-	.	-	.
COc1ccc(NC(C)=O)cc1CNC(=O)CN1CCOCC1	.	-	-	.	-	.
CCOc1ccc(CCNC(=O)Nc2ccccc2C)cc1OCC	.	-	-	.	-	.
COc1cccc2sc(Nc3nc4ccc(NC(C)=O)cc4s3)nc12	-	-	.	-	.	85.4
Cc1cccc(NC(=O)NCCc2c[nH]c3ccccc23)c1	-	-	-	-	-	88.6
CC1CCc2cc(F)cc3c(O)c(C(=O)NCC4CCCO4)c(=O)n1c23 (configuration not stated)	76.7	-	-	-	-	-
COCC(C)n1c(SCC(=O)N2CCc3ccccc3C2)nc2ccccc2c1=O (configuration not stated)	-	-	-	-	-	91
C=CC[C@H](CC(=O)NCCO)C(=O)NCCOC(=O)[C@@H](CC=C)Cc1ccc(F)cc1	.	.	-	.	-	.
CC1(C)Cc2ccccc2C(/C(=N/O)C(N)=O)=N1	-	-	-	-	-	61.4
O=C(Nc1nc(-c2cccc3ccccc23)cs1)c1cnccn1	92.5	-	-	-	-	-
COc1ccc(CNC(=S)Nc2ccc3nc(N4CCN(C)CC4)cc(C)c3c2)cc1	-	-	-	-	-	-
CC(C)=C(NC(=O)c1ccccc1)C(=O)NC(Cc1ccccc1)C(=O)O (configuration not stated)	.	-	-	.	-	.
O=C(CSc1nc(O)c(C2CCCCC2)c(=O)[nH]1)Nc1ccccc1Cl	.	-	-	.	-	.
CC(C)n1c(/N=C/c2ccccc2O)nc2ccccc21	.	-	-	.	-	.
O=C(c1ccc(C23CC4CC(CC(C4)C2)C3)o1)N1CCOCC1	77	-	-	-	-	-
COc1ccc(CNC(=O)C(c2ccc(C)o2)N(Cc2cccs2)C(=O)Cc2cccs2)cc1 (configuration not stated)	-	-	-	-	-	86.9
COc1ccc(N2CCC(CNC(=S)Nc3cccc(C)c3)C2)cc1 (configuration not stated)	-	-	-	-	-	72
SMILES	CHOP inhibitor	T cruzi repl	UPR CHOP act	Dynein transport	UPR XBP1 act	Lmaj promast
Cc1c[nH]c2cccc(OCC(CNC(C)(C)C)OC(=O)c3ccccc3)c12 (configuration not stated)	.	-	-	.	-	.
COc1cccc(C(=O)/C=C/c2ccc(OCC#N)c(OC)c2)c1	-	-	-	-	-	100
CC(C)C(c1nnnn1C1CCCC1)N1CCc2ccccc21 (configuration not stated)	-	-	-	-	-	-
CCOCCCNC(=O)C1CCCCN1S(=O)(=O)c1ccc(F)cc1 (configuration not stated)	-	-	-	-	-	-
Cc1cc(/C=c2\sc3nc4ccccc4n3c2=O)c(C)n1-c1ccc(C(=O)O)cc1	-	-	.	-	.	-
CN(CC(=O)Nc1ccc(N2CCOCC2)cc1)CC(=O)Nc1ccc(Cl)cc1[N+](=O)[O-]	-	-	-	-	-	-
Cc1cc(C)nc(Nc2ccc(N3CCOCC3)cc2)n1	-	-	-	-	-	-
COc1cccc(C(=O)NC(C)c2ccc(Br)cc2)c1 (configuration not stated)	-	-	-	-	-	60.5
COc1ccccc1CN1C[C@@H]2C[C@@H](c3[nH]c4c(C)cccc4c3C)N3CCC[C@@]23C1=O	-	-	-	-	-	53
CC1(C)Cc2c(c(N3CCOCC3)nc3sc4c(N5CCOCC5)nnnc4c23)CS1	-	-	-	-	58	-
COc1ccc2nc(C)cc(Nc3ccccc3O)c2c1	-	-	-	-	-	59
COc1ccc(NC(=S)NNC(=O)COc2ccc(Cl)cc2Cl)cc1	-	-	-	-	-	-
O=C(N/N=C/c1ccc(F)cc1)c1sccc1OCc1ccc(F)cc1	-	-	-	-	-	88.4
OCCN1CCN(C(=S)c2ccc(Cl)cc2)CC1	-	-	-	-	-	-
Cc1nc2ccccc2nc1CN1CCC(CO)(CC2CCCCO2)CC1 (configuration not stated)	-	-	-	-	-	69
CCOc1ccccc1NC(=O)CCC(=O)Nc1ccc2nc(N3CCN(C)CC3)cc(C)c2c1	-	-	-	-	-	74.0
Cc1ccc(OCC(O)CN2CCN(Cc3ccc4c(c3)OCO4)CC2)c(C)c1 (configuration not stated)	-	-	-	-	-	87
Cc1ccc(/C=C2\CCCC3=C2NC(=S)NC3c2ccc(C)cc2)cc1 (configuration not stated)	-	-	-	-	-	-
COc1ccc(-n2c(SCC(=O)C(C)(C)C)nc3c(sc(=S)n3-c3ccccc3)c2=O)c(OC)c1	.	60	-	.	-	.
CC1=CC(C)(C)Nc2ccc(OC(=O)CN3C(=O)c4ccccc4C3=O)cc21	-	-	-	-	-	101
CC(=O)Nc1ccc(S(=O)(=O)NCCC(=O)Nc2ccc(C)c(Cl)c2)cc1	-	-	-	-	-	-
CCc1ccc2oc(-c3cc(N)ccc3O)nc2c1	78	-	-	-	-	-
CCc1cccc(NC(=O)C2CCCN2S(=O)(=O)c2ccccc2C(F)(F)F)c1 (configuration not stated)	.	.	-	.	-	.
CCOC(=O)c1cnc(-n2nc(C)cc2C)nc1NCc1ccc2c(c1)OCO2	87	70	-	-	-	-
